For 26 molecules, IC50 results are on record in ChEMBL document CHEMBL1143782, “Alpha-aminothiazole-gamma-aminobutanoic amides as potent, small molecule CCR2 receptor antagonists” (Bioorg Med Chem Lett, 2007).

pIC50: −log10 of the molar value.

The pIC50 is −log10 of the IC50, conventionally taken in molar units. Lower therefore signals a high IC50.

The test deals with C-C chemokine receptor type 2 (Homo sapiens, UniProt P41597). Put plainly: Displacement of [125I]MCP1 from human CCR2 expressed in monocytes. Format: cell-based. In short, it runs like this: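 Human CCR2 binding was read as inhibition of 125I-MCP-1 binding to monocyte cells stably transfected with CCR2. The assay was run in the presence of 0.5% BSA, using membranes of these cells.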
Sequence of C-C chemokine receptor type 2 (P41597 whole entry): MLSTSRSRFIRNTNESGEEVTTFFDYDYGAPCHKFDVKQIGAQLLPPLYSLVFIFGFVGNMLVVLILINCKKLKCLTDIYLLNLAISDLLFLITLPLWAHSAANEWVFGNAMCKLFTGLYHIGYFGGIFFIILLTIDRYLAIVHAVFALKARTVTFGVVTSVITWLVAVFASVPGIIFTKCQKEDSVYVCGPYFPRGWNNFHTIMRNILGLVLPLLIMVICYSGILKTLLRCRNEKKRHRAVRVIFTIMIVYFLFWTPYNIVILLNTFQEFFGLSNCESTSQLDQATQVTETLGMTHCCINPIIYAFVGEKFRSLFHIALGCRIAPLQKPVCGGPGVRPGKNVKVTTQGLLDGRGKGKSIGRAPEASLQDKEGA
A general note: In a radioligand displacement assay an active substance lowers the binding of a labelled ligand.
Turning to `CS(=O)(=O)Nc1nc(C(CCN2CCC(c3ccccc3)CC2)C(=O)NCc2cc(C(F)(F)F)cc(C(F)(F)F)c2)cs1` (stereo unspecified), the negative logarithm of the IC50 (pIC50) is 7.44.

Regarding `CNC(=O)Nc1nc(C(CCN2CCC(c3ccccc3)CC2)C(=O)NCc2cc(C(F)(F)F)cc(C(F)(F)F)c2)cs1` (stereo unspecified), the negative-log IC50 (pIC50) is 8.52.

For the molecule `N=C(N)Nc1nc(C(CCN2CCC(c3ccccc3)CC2)C(=O)NCc2cc(C(F)(F)F)cc(C(F)(F)F)c2)cs1` (stereo unspecified), the pIC50 is 8.89.

Take `CC(=O)Nc1nc(C(CCN2CCCCC2)C(=O)NCc2cc(C(F)(F)F)cc(C(F)(F)F)c2)cs1` (stereo unspecified): the pIC50 was 7.89.

Consider `CCC(=O)Nc1nc(C(CCN2CCC(c3ccccc3)CC2)C(=O)NCc2cc(C(F)(F)F)cc(C(F)(F)F)c2)cs1` (stereo unspecified), for which the negative logarithm of the IC50 (pIC50) was 8.46.

On to `CC(=O)Nc1nc([C@H](CCN2CCC3(C=Cc4ccccc43)CC2)C(=O)NCc2cc(C(F)(F)F)cc(C(F)(F)F)c2)cs1`, for which the pIC50 is 8.85.

`CC(=O)Nc1nc(C(CCN2CCC3(C=Cc4ccccc43)CC2)C(=O)NCc2cc(C(F)(F)F)cc(C(F)(F)F)c2)cs1` (stereo unspecified) gave a pIC50 of 8.77.

`Nc1nc(C(CCN2CCC(c3ccc(F)cc3)CC2)C(=O)NCc2cc(C(F)(F)F)cc(C(F)(F)F)c2)cs1` (stereo unspecified) had a pIC50 of 8.04.

`C[C@H]1CN(CCC(C(=O)NCc2cc(C(F)(F)F)cc(C(F)(F)F)c2)c2csc(N)n2)CCC12C=Cc1ccccc12` (stereo partly specified) had a pIC50 of 8.89. Against the preceding molecule, the pIC50 is 0.85 log units higher.

`O=C(Nc1nc(C(CCN2CCC(c3ccccc3)CC2)C(=O)NCc2cc(C(F)(F)F)cc(C(F)(F)F)c2)cs1)c1ccccc1` (stereo unspecified) gave a pIC50 of 7.80.

`CC(C)(C)OC(=O)Nc1nc([C@H](CCN2CCC(c3ccccc3)CC2)C(=O)NCc2cc(C(F)(F)F)cc(C(F)(F)F)c2)cs1` showed a negative logarithm of the IC50 (pIC50) of 7.84.

`O=CNc1nc(C(CCN2CCC(c3ccccc3)CC2)C(=O)NCc2cc(C(F)(F)F)cc(C(F)(F)F)c2)cs1` (stereo unspecified) had a negative logarithm of the IC50 (pIC50) of 8.40.

In turn, `CC(=O)Nc1nc(C(CCN2CCC3(C=Cc4ccccc43)[C@@H](C)C2)C(=O)NCc2cc(C(F)(F)F)cc(C(F)(F)F)c2)cs1` (stereo partly specified) had a negative logarithm of the IC50 (pIC50) of 8.52.

Consider `Nc1nc(C(CCN2CCC(c3ccccc3)CC2)C(=O)NCc2cc(C(F)(F)F)cc(C(F)(F)F)c2)cs1` (stereo unspecified), for which the pIC50 was 7.70.

`CC(=O)Nc1nc(C(CCN2CCC(n3cnc4ccccc43)CC2)C(=O)NCc2cc(C(F)(F)F)cc(C(F)(F)F)c2)cs1` (stereo unspecified) gave a negative-log IC50 (pIC50) of 8.52.

For `Nc1nc([C@H](CCN2CCC(c3ccccc3)CC2)C(=O)NCc2cc(C(F)(F)F)cc(C(F)(F)F)c2)cs1`, the negative logarithm of the IC50 (pIC50) is 7.88.

In turn, `Nc1nc(C(CCN2CCC(n3cnc4ccccc43)CC2)C(=O)NCc2cc(C(F)(F)F)cc(C(F)(F)F)c2)cs1` (stereo unspecified) had a pIC50 of 7.54. Compared with the last molecule, the pIC50 is 0.34 log units lower.

In turn, `CC(=O)Nc1nc([C@@H](CCN2CCC3(C=Cc4ccccc43)CC2)C(=O)NCc2cc(C(F)(F)F)cc(C(F)(F)F)c2)cs1` showed a negative logarithm of the IC50 (pIC50) of 8.19.

As to `CNC(=O)Nc1nc([C@@H](CCN2CCC3(C=Cc4ccccc43)CC2)C(=O)NCc2cc(C(F)(F)F)cc(C(F)(F)F)c2)cs1`, the negative-log IC50 (pIC50) is 8.24.

`CC(C)(C)OC(=O)Nc1nc([C@@H](CCN2CCC(c3ccccc3)CC2)C(=O)NCc2cc(C(F)(F)F)cc(C(F)(F)F)c2)cs1` showed a negative logarithm of the IC50 (pIC50) of 7.88.

Take `CC(=O)Nc1nc([C@@H](CCN2CCC(c3ccccc3)CC2)C(=O)NCc2cc(C(F)(F)F)cc(C(F)(F)F)c2)cs1`: the negative logarithm of the IC50 (pIC50) is 7.38.

`Nc1nc(C(CCN2CCC3(C=Cc4ccccc43)CC2)C(=O)NCc2cc(C(F)(F)F)cc(C(F)(F)F)c2)cs1` (stereo unspecified) gave a pIC50 of 8.14.

`COC(=O)Nc1nc(C(CCN2CCC(c3ccccc3)CC2)C(=O)NCc2cc(C(F)(F)F)cc(C(F)(F)F)c2)cs1` (stereo unspecified) gave a pIC50 of 8.59. Against the preceding molecule, the pIC50 is 0.45 log units higher.

`CC(=O)Nc1nc([C@H](CCN2CCC(c3ccccc3)CC2)C(=O)NCc2cc(C(F)(F)F)cc(C(F)(F)F)c2)cs1` showed a pIC50 of 8.74.

`CC(C)(C)C(=O)Nc1nc(C(CCN2CCC(c3ccccc3)CC2)C(=O)NCc2cc(C(F)(F)F)cc(C(F)(F)F)c2)cs1` (stereo unspecified) showed a pIC50 of 7.74.

In turn, `CC(=O)Nc1nc(C(CCN2CCN(c3ccccc3C)CC2)C(=O)NCc2cc(C(F)(F)F)cc(C(F)(F)F)c2)cs1` (stereo unspecified) showed a pIC50 of 7.84.
